Assays:
A549 = assay: In vitro antitumor activity against A549 human non-small lung carcinoma cells containing 10% fetal bovine serum; assay type: functional, cell-based
Outline: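 Cells plated at 2000-3000/well in RPMI with 10% fetal bovine serum and left to adhere for 24 h at 37 °C in humidified 5% CO2. Drug (0.1-1000 nM) then added for a further 72 h of continuous exposure. Sulforhodamine B staining read-out. Growth taken as % of untreated controls and plotted against log drug concentration to give IC50.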

[1] = biological target: T1, Dihydrofolate reductase (Homo sapiens) (UniProt P00374)
T1 sequence (whole entry): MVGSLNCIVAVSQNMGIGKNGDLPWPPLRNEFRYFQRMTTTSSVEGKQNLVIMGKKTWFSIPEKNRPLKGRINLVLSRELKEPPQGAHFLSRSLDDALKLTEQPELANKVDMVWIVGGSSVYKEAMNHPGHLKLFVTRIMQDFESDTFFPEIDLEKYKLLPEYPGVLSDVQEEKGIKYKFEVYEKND

SCC-25 = assay: In vitro antitumor activity against SCC25 human head and neck squamous carcinoma cells containing 10% fetal bovine serum; assay type: functional, cell-based
Outline: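 Clonogenic assay. Cells kept in Dulbecco's MEM with 10% FBS and hydrocortisone (400 µg/L). Exponential-phase cells preincubated without drug for 48 h, exposed to 0.01-5000 nM for 72 h, then replated in fresh medium. After 14 days, colonies of ≥5 cells stained with crystal violet and counted. Survival taken as % of untreated controls and IC50 estimated from a log-log plot. Replicate plates, at least three separate days.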

UO-31 = assay: The IC50 value was measured on UO-31 cell line in renal tumor type.; assay type: functional, cell-based; details: Homo sapiens
Outline: (§1)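 Standard NCI cell-line panel protocol. Cells plated in 96-well format and treated continuously with drug for 48 h. Total protein stained with Sulforhodamine B and IC50 derived.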

MCF7 = assay: The IC50 value was measured on MCF-7 cell line in breast tumor type; assay type: functional, cell-based; details: Homo sapiens; outline: as §1
HT-29 = assay: The IC50 value was measured on HT-29 cell line in colon tumor type.; assay type: functional, cell-based; details: Homo sapiens; outline: as §1
NCI-H460 = assay: The IC50 value was measured on NCl-H460 cell line in NSCL tumor type; assay type: functional, cell-based; details: Homo sapiens; outline: as §1
HCT-15 = assay: The IC50 value was measured on HCT-15 cell line in colon tumor type.; assay type: functional, cell-based; details: Homo sapiens; outline: as §1
KM12 = assay: The IC50 value was measured on KM-12 cell line in colon tumor type.; assay type: functional, cell-based; details: Homo sapiens; outline: as §1
NCI-H522 = assay: The IC50 value was measured on NCl-H522 cell line in NSCL tumor type.; assay type: functional, cell-based; details: Homo sapiens; outline: as §1
OVCAR-3 [2] = assay: The IC50 value was measured on OVCAR-3 cell line in ovarian tumor t; assay type: functional, cell-based; details: Homo sapiens; outline: as §1
UACC-62 = assay: The IC50 value was measured on UACC-62 cell line in melanoma tumor type.; assay type: functional, cell-based; details: Homo sapiens; outline: as §1
Mus musculus [3] = assay: Time to reach 10 mm Tumor size of subcutaneously implanted SCC-VII squamous cell carcinoma in mice; details: route subcutaneous
SK-MEL-28 = assay: The IC50 value was measured on SKMEL-28 cell line in melanoma tumor type.; assay type: functional, cell-based; details: Homo sapiens; outline: as §1
LOX IMVI = assay: The IC50 value was measured on LOX IMVI cell line in melanoma tumor ty; assay type: functional, cell-based; details: Homo sapiens; outline: as §1
786-0 [4] = assay: The IC50 value was measured on 786-0 cell line in ovarian tumor t; assay type: functional, cell-based; details: Homo sapiens, in the assay text read “renal” for “ovarian”; outline: as §1
Mus musculus [5] = assay: Tumor size of subcutaneously implanted SCC-VII squamous cell carcinoma in mice on day 7; details: route subcutaneous
HCT-116 = assay: The IC50 value was measured on HCT116 cell line in colon tumor type.; assay type: functional, cell-based; details: Homo sapiens; outline: as §1
DU-145 = assay: The IC50 value was measured on DU-145 cell line in prostate tumor type.; assay type: functional, cell-based; details: Homo sapiens; outline: as §1
OVCAR-5 = assay: The IC50 value was measured on OVCAR-5 cell line in ovarian tumor type.; assay type: functional, cell-based; details: Homo sapiens; outline: as §1
PC-3 = assay: The IC50 value was measured on PC-3 cell line in prostate tumor type.; assay type: functional, cell-based; details: Homo sapiens; outline: as §1
NCI-H23 = assay: The IC50 value was measured on NCl-H23 cell line in NSCL tumor type.; assay type: functional, cell-based; details: Homo sapiens; outline: as §1
ACHN = assay: The IC50 value was measured on ACHN cell line in renal tumor type.; assay type: functional, cell-based; details: Homo sapiens; outline: as §1
SW-620 = assay: The IC50 value was measured on SW-620 cell line in colon tumor type.; assay type: functional, cell-based; details: Homo sapiens; outline: as §1
SNB-75 = assay: The IC50 value was measured on SNB-75 cell line in CNS tumor type.; assay type: functional, cell-based; details: Homo sapiens; outline: as §1
Mus musculus [6] = assay: Tumor size of subcutaneously implanted SCC-VII squamous cell carcinoma in mice on day 0; details: route subcutaneous
SF-539 = assay: The IC50 value was measured on SF-539 cell line in CNS tumor type.; assay type: functional, cell-based; details: Homo sapiens; outline: as §1
SK-MEL-5 = assay: The IC50 value was measured on SK-MEL-5 cell line in melanoma tumor type.; assay type: functional, cell-based; details: Homo sapiens; outline: as §1
OVCAR-8 = assay: The IC50 value was measured on OVCAR-8 cell line in ovarian tumor type.; assay type: functional, cell-based; details: Homo sapiens; outline: as §1
SF-268 = assay: The IC50 value was measured on SF-268 cell line in CNS tumor type.; assay type: functional, cell-based; details: Homo sapiens; outline: as §1
EKVX = assay: The IC50 value was measured on EKVX cell line in NSCL tumor type.; assay type: functional, cell-based; details: Homo sapiens; outline: as §1
NCI/ADR-RES = assay: The IC50 value was measured on MCF7-ADR cell line in breast tumor type.; assay type: functional, cell-based; details: Homo sapiens; outline: as §1
Mus musculus [7] = assay: Tumor growth delay of subcutaneously implanted SCC-VII squamous cell carcinoma in mice; details: route subcutaneous
Malme-3M = assay: The IC50 value was measured on MALME-3M cell line in melanoma tumor type; assay type: functional, cell-based; details: Homo sapiens; outline: as §1
OVCAR-3 [8] = assay: The IC50 value was measured on OVCAR-3 cell line in ovarian tumor; assay type: functional, cell-based; details: Homo sapiens; outline: as §1
786-0 [9] = assay: The IC50 value was measured on 786-0 cell line in ovarian tumor; assay type: functional, cell-based; details: Homo sapiens, in the assay text read “renal” for “ovarian”; outline: as §1

IC50 (A549)	IC50/[E] (nM milliunit-1) [1]	IC50 (SCC-25)	Structure (SMILES)	IC50 (UO-31)	IC50 (MCF7)	IC50 (HT-29)	IC50 (NCI-H460)	IC50 (HCT-15)	IC50 (KM12)	IC50 (NCI-H522)	IC50 (UACC-62)	Time (Mus musculus [3])	IC50 (SK-MEL-28)	IC50 (LOX IMVI)	Tumor size (Mus musculus [5])	IC50 (HCT-116)	IC50 (DU-145)	IC50 (OVCAR-5)	IC50 (PC-3)	IC50 (NCI-H23)	other results
45 nM	2.2	2.9 nM	Nc1nc(N)c2nc(CNc3ccc(C(=O)NC(CCCNC(=O)c4cccc(C(=O)O)c4)C(=O)O)cc3)cnc2n1 (stereo not drawn)																		
22 nM	2.5		Nc1nc(N)c2nc(CNc3ccc(C(=O)NC(CCNC(=O)c4ccccc4C(=O)O)C(=O)O)cc3)cnc2n1 (stereo not drawn)	8 nM	> 1000 nM	9.8 nM	14 nM	7.2 nM	> 1000 nM	> 1000 nM	12 nM	9.8 days	> 1000 nM	4.4 nM	5.1 mm	5 nM	34 nM	86 nM	6.7 nM	32 nM	IC50 (OVCAR-3 [2]): > 1000 nM; IC50 (786-0 [4]): 9.2 nM; IC50 (ACHN): 45 nM; IC50 (SW-620): 6.3 nM; IC50 (SNB-75): > 1000 nM; Tumor size (Mus musculus [6]): 1.1 mm; IC50 (SF-539): 57 nM; IC50 (SK-MEL-5): 85 nM; IC50 (OVCAR-8): 8.1 nM; IC50 (SF-268): > 100 nM; IC50 (EKVX): 21 nM; IC50 (NCI/ADR-RES): > 1000 nM; TGD (Mus musculus [7]): 2.6 days; IC50 (Malme-3M): > 1000 nM
3300 nM	2.8	72 nM	Nc1nc(N)c2nc(CNc3ccc(C(=O)NC(CCCNC(=O)c4ccc(C(=O)O)cc4)C(=O)O)cc3)cnc2n1 (stereo not drawn)																		

Structure (SMILES)	IC50 (A549)	IC50/[E] (nM milliunit-1) [1]	IC50 (SCC-25)	IC50 (UO-31)	IC50 (MCF7)	IC50 (HT-29)	IC50 (NCI-H460)	IC50 (HCT-15)	IC50 (KM12)	IC50 (NCI-H522)	IC50 (UACC-62)	Time (Mus musculus [3])	IC50 (SK-MEL-28)	IC50 (LOX IMVI)	Tumor size (Mus musculus [5])	IC50 (HCT-116)	IC50 (DU-145)	IC50 (OVCAR-5)	IC50 (PC-3)	IC50 (NCI-H23)	other results
Nc1nc(N)c2nc(CNc3ccc(C(=O)NC(CCCNC(=O)c4ccccc4C(=O)O)C(=O)O)cc3)cnc2n1 (stereo not drawn)	1.3 nM	2	0.3 nM	5.5 nM	3.6 nM	1.2 nM	0.5 nM	1.2 nM	3.2 nM	23 nM	1.8 nM	12 days	4.6 nM	0.4 nM	6.8 mm	0.3 nM	9.5 nM	2.5 nM	> 100 nM	4.4 nM	IC50 (OVCAR-3 [8]): > 100 nM; IC50 (786-0 [9]): 0.6 nM; IC50 (ACHN): 2.4 nM; IC50 (SW-620): 1.9 nM; IC50 (SNB-75): > 10000 nM; Tumor size (Mus musculus [6]): 2.1 mm; IC50 (SF-539): 3.7 nM; IC50 (SK-MEL-5): 6 nM; IC50 (OVCAR-8): 2.4 nM; IC50 (SF-268): 2.5 nM; IC50 (EKVX): 23 nM; IC50 (NCI/ADR-RES): 2.7 nM; TGD (Mus musculus [7]): 5 days; IC50 (Malme-3M): 2 nM

From ChEMBL document CHEMBL1130284, “Analogues of N alpha-(4-amino-4-deoxypteroyl)-N delta-hemiphthaloyl-L-ornithine (PT523) modified in the side chain: synthesis and biological evaluation” (J Med Chem, 1997)
